Usually IC50 stands for the concentration needed to halve the response being measured. Lower therefore signals inhibition by little substance.

Our source for the IC50 values is ChEMBL document CHEMBL1127840, “Conformational analysis of 5-lipoxygenase inhibitors: role of the substituents in chiral recognition and on the active conformations of the (methoxyalkyl)thiazole and methoxytetrahydropyran series” (J Med Chem, 1994).

The target of test [1] is T1, Polyunsaturated fatty acid 5-lipoxygenase (Mus musculus, UniProt P48999).
T1 sequence (P48999 whole entry): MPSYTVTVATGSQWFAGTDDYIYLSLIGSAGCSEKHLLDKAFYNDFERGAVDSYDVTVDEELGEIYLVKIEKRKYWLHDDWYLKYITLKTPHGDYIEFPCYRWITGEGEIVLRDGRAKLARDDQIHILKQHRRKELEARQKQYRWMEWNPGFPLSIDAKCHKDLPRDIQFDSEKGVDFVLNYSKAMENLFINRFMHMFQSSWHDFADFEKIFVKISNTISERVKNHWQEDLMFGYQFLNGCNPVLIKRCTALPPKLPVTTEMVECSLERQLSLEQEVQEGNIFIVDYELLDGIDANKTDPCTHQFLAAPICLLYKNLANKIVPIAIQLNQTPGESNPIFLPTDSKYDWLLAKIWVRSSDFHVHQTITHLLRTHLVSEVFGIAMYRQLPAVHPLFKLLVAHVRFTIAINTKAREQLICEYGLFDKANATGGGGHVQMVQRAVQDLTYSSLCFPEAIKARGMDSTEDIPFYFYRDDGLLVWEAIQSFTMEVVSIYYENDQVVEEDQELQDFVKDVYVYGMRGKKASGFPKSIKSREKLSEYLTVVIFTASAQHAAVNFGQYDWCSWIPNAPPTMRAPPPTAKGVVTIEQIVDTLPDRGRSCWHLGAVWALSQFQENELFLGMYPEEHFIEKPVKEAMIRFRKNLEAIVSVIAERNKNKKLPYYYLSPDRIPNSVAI
In words: Inhibition of 5-lipoxygenase from mouse macrophage. The gist of the method: (§1)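 Plasma-free cultures of murine peritoneal macrophages. Inhibition of LTC4 synthesis (5-LO product) measured, with PGE2 also monitored. IC50 from iterative four-parameter curve fit. Data reported as mean ± SE with the number of determinations; where only two runs were made, both values are given.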

Test [2] deals with T2, Polyunsaturated fatty acid 5-lipoxygenase (Homo sapiens, UniProt P09917).
T2 sequence (P09917 whole entry): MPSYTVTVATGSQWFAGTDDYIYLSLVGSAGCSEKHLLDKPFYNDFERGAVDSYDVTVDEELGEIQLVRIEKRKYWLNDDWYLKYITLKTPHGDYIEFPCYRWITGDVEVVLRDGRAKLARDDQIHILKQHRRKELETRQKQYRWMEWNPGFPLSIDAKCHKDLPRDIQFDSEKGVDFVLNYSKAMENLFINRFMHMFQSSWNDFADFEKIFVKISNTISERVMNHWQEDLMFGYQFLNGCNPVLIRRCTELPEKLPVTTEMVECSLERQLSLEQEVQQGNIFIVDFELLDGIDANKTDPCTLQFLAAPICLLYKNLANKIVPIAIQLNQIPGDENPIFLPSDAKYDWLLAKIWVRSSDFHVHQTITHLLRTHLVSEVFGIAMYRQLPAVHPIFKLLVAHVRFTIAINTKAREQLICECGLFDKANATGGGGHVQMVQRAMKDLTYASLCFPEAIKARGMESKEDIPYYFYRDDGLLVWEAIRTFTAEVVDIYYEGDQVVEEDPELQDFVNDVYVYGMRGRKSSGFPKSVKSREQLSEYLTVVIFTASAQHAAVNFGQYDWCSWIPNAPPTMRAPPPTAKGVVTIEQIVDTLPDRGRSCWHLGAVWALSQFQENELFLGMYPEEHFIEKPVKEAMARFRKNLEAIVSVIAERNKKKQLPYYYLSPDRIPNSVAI
In words: Inhibition of 5-lipoxygenase from human whole blood. Type of test: tissue-based. Put shortly: (§2)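 Eicosanoid generation measured to assess 5-LO inhibition. IC50 from iterative four-parameter curve fit. Data reported as mean ± SE with the number of determinations; where only two runs were made, both values are given.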

Test [3] deals with T1, Polyunsaturated fatty acid 5-lipoxygenase. In words: Inhibitory concentration against 5-lipoxygenase from mouse macrophage. Put shortly: as §1
The target in test [4] is T2, Polyunsaturated fatty acid 5-lipoxygenase. In words: Inhibitory concentration against 5-lipoxygenase from human whole blood. Type of test: tissue-based. The gist of the method:
as §2

In test [1], `CC[C@](COC)(OC)c1cc(F)cc(OCc2ccc3c(ccc(=O)n3C)c2)c1` came in with an IC50 of 45 nM. In other words, the double-digit nanomolar range. On to `COC1(c2cc(F)cc(OCc3ccc4c(ccc(=O)n4C)c3)c2)CCOCC1` [ZD-2138], for which, in test [2], 27 nM corresponded to half-maximal inhibition (IC50). This counts as double-digit nanomolar. `COC1(c2nccs2)CCc2ccc(OCc3ccc4ccccc4c3)cc21` (single isomer, unassigned; (-)) had an IC50 in test [3] of 1250 nM.

With `CC[C@@](COC)(OC)c1cc(F)cc(OCc2ccc3c(ccc(=O)n3C)c2)c1`, the figures for the IC50 in test [4] and in test [1] were 520 nM and 48 nM, respectively.
